Test results reported in ChEMBL document CHEMBL1123227, “Tricyclic epines. Novel (E)- and (Z)-11H-dibenz[b,e]azepines as potential central nervous system agents. Variation of the basic side chain” (1986).

Columns and labels:
Format in all cases: functional
Mus musculus [1] = organism: Mus musculus; experiment: Anticholinergic activity relative with respect to clozapine.
Mus musculus [2] = organism: Mus musculus; experiment: Anticholinergic activity in mice.
Outline: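 Groups of 10 female NMRI mice received a lethal dose of physostigmine (0.825 mg/kg sc). Test substances were given orally 30 min before the physostigmine.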

Mus musculus [3] = organism: Mus musculus; experiment: Sedative activity relative with respect to clozapine.
Mus musculus [4] = organism: Mus musculus; experiment: Sedative activity in mice
Rattus norvegicus [5] = organism: Rattus norvegicus; experiment: Compound was tested or the anti-tryptamine activity in rats relative with respect to clozapine.
Outline: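 Rats dosed ip 30 min before tryptamine hydrochloride 16 mg/kg iv. Effect means front paw clonic movements absent over 5 min observation after tryptamine. ED50 is the dose preventing the symptom in half the animals (Probit analysis); relative activity referenced to clozapine.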

Rattus norvegicus [6] = organism: Rattus norvegicus; experiment: Compound was tested or the anti-tryptamine activity in rats
Outline: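 Rats were challenged with tryptamine hydrochloride (16 mg/kg iv), with test substances given ip 30 min beforehand. Activity was scored as absence of clonic front paw movements over a 5 min observation after tryptamine. ED50 was the dose preventing the symptom in half the animals, determined by Probit analysis.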

Oryctolagus cuniculus = organism: Oryctolagus cuniculus; experiment: Compound was tested for the muscle-relaxing activity in rabbits
Outline: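 Muscle electrical activity during contraction was recorded and pulses were counted. A 5 s extension was repeated every 1 min. Once pulse counts were constant (control value), the substance was given iv, and post-dose pulses were related to that value. Four to six animals were used per dose. ED50 was the dose halving muscle activity from the initial value.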

Rattus norvegicus [7] = organism: Rattus norvegicus; experiment: Compound was tested for the apomorphine antagonistic activity in rats expressed as relative activity
Outline: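 Female Sprague–Dawley rats, groups of four to six. Oral dosing 90 min before apomorphine 1.5 mg/kg sc. Jaw movements recorded via implanted electrodes (mandibulogram).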

| Compound | Relative activity (Mus musculus [1]) | ED50 (Mus musculus [2]) [mg/kg] | Relative activity (Mus musculus [3]) | ED50 (Mus musculus [4]) [mg/kg] | Relative activity (Rattus norvegicus [5]) | ED50 (Rattus norvegicus [6]) [mg/kg] | ED50 (Oryctolagus cuniculus) [mg/kg] | Relative activity (Rattus norvegicus [7]) |
| --- | --- | --- | --- | --- | --- | --- | --- | --- |
| C[N+]1([O-])CCCC(COC2=Nc3ccccc3/C(=C/C#N)c3ccccc32)C1 (centres undefined) | <0.14 | > 100 | <0.04 | > 100 |  |  |  |  |
| CN(C)CCNC1=Nc2ccccc2/C(=C/C#N)c2ccccc21 | <0.14 | > 100 | 0.31 | 15.5 |  |  |  |  |
| CCN(CC)CCNC1=Nc2ccccc2/C(=C/C#N)c2ccccc21 | <0.14 | > 100 | 0.83 | 5.72 |  |  |  |  |
| CN1CCC(N(C)C2=Nc3ccccc3/C(=C/C#N)c3ccccc32)CC1 | 0.45 | ~31.6 | 0.35 | 13.4 |  |  |  |  |
| Cc1ccc2c(c1)N=C(N1CCN(C)CC1)c1ccccc1/C2=C/C#N |  |  |  | 33.6 | 0.1 | 51 | 0.25 |  |
| CN1CCN(C2=Nc3cc(Cl)ccc3Nc3ccccc32)CC1 [CLOZAPINE] | 1 |  | 1 |  | 1 | 5 | 0.028 | 1 |
| CCN1CCCC1CNC1=Nc2ccccc2/C(=C/C#N)c2ccccc21 (centres undefined) | <0.14 | > 100 | 0.28 | 17.2 |  |  |  |  |
| C[N+]1([O-])CCN(C2=Nc3ccccc3/C(=C\C#N)c3ccccc32)CC1 | 1.61 | 8.75 | 0.04 |  |  |  |  |  |
| CC1CN(C2=Nc3ccccc3/C(=C/C#N)c3ccccc32)CCN1C (centres undefined) | 1.84 | 7.68 | 0.59 | 8.08 |  |  |  |  |
| C[N+]1([O-])CCN(C2=Nc3ccccc3C(=CC#N)c3ccccc32)CC1 | 0.89 | 15.9 | 0.33 |  |  |  |  |  |
| CN1CCC(OC2=Nc3ccccc3/C(=C/C#N)c3ccccc32)CC1 | <0.66 | > 21.5 | <0.22 | > 21.5 |  |  |  |  |
| Cc1ccc2c(c1)N=C(N1CC[N+](C)([O-])CC1)c1ccccc1/C2=C/C#N | 0.45 | 31 | 1.78 | 2.66 |  |  |  |  |
| N#C/C=C1/c2ccccc2N=C(NCCN2CCCC2)c2ccccc21 | <0.14 | > 100 | 0.96 | 4.96 |  |  |  |  |
| CN1CCCCC1COC1=Nc2ccccc2/C(=C/C#N)c2ccccc21 (centres undefined) | 0.21 | ~68.1 | 0.11 | 43.6 |  |  |  |  |
| N#C/C=C1/c2ccccc2N=C(NCCN2CCOCC2)c2ccccc21 | <0.14 | > 100 | 0.58 | 8.12 |  |  |  |  |
| Cc1ccc2c(c1)N=C(N1CCN(CCN3CCOC3=O)CC1)c1ccccc1/C2=C\C#N | <0.3 | > 46.4 | 0.5 | 9.56 |  |  |  |  |
| N#C/C=C1/c2ccccc2N=C(NCCN2CCCCC2)c2ccccc21 | <1.41 | > 10 |  |  |  |  |  |  |
| N#C/C=C1/c2ccccc2N=C(NCCN)c2ccccc21 | <0.14 | > 100 | <0.04 | > 100 |  |  |  |  |
| CN1CCCN(C2=Nc3ccccc3/C(=C/C#N)c3ccccc32)CC1 | 2.57 | 5.49 | <0.22 | > 21.5 |  |  |  |  |
| CN1CCCC(COC2=Nc3ccccc3/C(=C/C#N)c3ccccc32)C1 (centres undefined) | 2.38 | 5.92 | <0.1 | > 46.4 |  |  |  |  |
| CN1CCN(CCNC2=Nc3ccccc3/C(=C/C#N)c3ccccc32)CC1 | <0.14 | > 100 | 0.17 | 27.7 |  |  |  |  |
| CN1CCCC(CNC2=Nc3ccccc3/C(=C/C#N)c3ccccc32)C1 (centres undefined) | 0.3 | ~46.4 | <0.04 | > 100 |  |  |  |  |
| Cc1ccc2c(c1)N=C(N1CCN(C)CC1)c1ccccc1/C2=C\C#N |  | ~100 |  |  | 0.5 | 10 | 0.014 |  |
| N#C/C=C1/c2ccccc2N=C(N2CCOC(CO)C2)c2ccccc21 (centres undefined) | 0.3 | ~46.4 | <0.1 | > 46.4 |  |  |  |  |
